# Test results as given in ChEMBL document CHEMBL4842389, “Discovery of Dolastatinol: A Synthetic Analog of Dolastatin 10 and Low Nanomolar Inhibitor of Tubulin Polymerization” (ACS Med Chem Lett, 2021).
# Active and inactive are the calls of the source. No cut-off for these calls is given here. Square brackets hold non-standard residues; d marks the D form. Peptide text beside a SMILES is read from it. Dolaproine = CO[C@@H]([C@@H]1CCCN1)[C@@H](C)C(=O)O; Dil = CC[C@H](C)[C@H](NC)[C@@H](CC(=O)O)OC; NMeV = CN[C@H](C(=O)O)C(C)C
# Columns and labels:
# MDA-MB-231 [1] = assay: Cell cycle arrest in human MDA-MB-231 cells assessed as accumulation at G1 phase at 125 nM after 24 hrs by RNaseA/propidium iodide staining based FACSCalibur flow cytometry (reference value: 37.64 %); type: functional
# BT-474 = assay: Cytotoxicity against human BT-474 cells assessed as reduction in cell viability incubated for 96 hrs by XTT assay; type: functional, cell-based; settings: BT-474, 96 h
# Procedure, shortened: (§1)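 XTT viability assay on human breast cancer cells. Cells were seeded at 5000 cells/well, left to adhere overnight, then exposed to increasing compound concentrations for 96 h in complete medium with DMSO below 0.05% final. Wells were washed and refed, then given XTT reagent for 3 h, with absorbance read at 450 nm. Response was normalized to DMSO controls. Tetraplicates, three independent experiments. IC50 from a four-parameter variable-slope fit.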
# SK-BR-3 = assay: Cytotoxicity against human SKBR3 cells assessed as reduction in cell viability incubated for 96 hrs by XTT assay; type: functional, cell-based; settings: SK-BR-3, 96 h; procedure, shortened: as §1
# MDA-MB-231 [2] = assay: Cell cycle arrest in human MDA-MB-231 cells assessed as accumulation at G2/M phase at 125 nM after 24 hrs by RNaseA/propidium iodide staining based FACSCalibur flow cytometry (reference value: 26.37 %); type: functional
# MDA-MB-231 [3] = assay: Cell cycle arrest in human MDA-MB-231 cells assessed as accumulation at sub G1 phase at 125 nM after 24 hrs by RNaseA/propidium iodide staining based FACSCalibur flow cytometry (reference value: 3.27 %); type: functional
# MDA-MB-231 [4] = assay: Induction of mitochondrial disintegration in human MDA-MB-231 cells at 625 nM measured after 24 hrs by Mitotracker green dye based fluorescence microscopy; type: functional, cell-based
# Procedure, shortened: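 MDA-MB-231 cells (7000/well) grown overnight in DMEM with 10% FBS, then given 5, 25, 125 or 625 nM for 24 h. Live cells labelled 30 min with 75 nM MitoTracker Green FM in serum- and phenol red-free DMEM, counterstained with DAPI for 15 min, and imaged by fluorescence microscopy at 40× to view mitochondrial fission.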
# Tubulin (Homo sapiens) = Tubulin (Homo sapiens) (UniProt P68371+Q9H4B7+P0DPH7+P68366+Q13509+Q71U36+P04350+Q3ZCM7+P07437+P68363+Q9BQE3+Q6PEY2+Q13885+Q9BVA1+Q9BUF5); assay: Inhibition of microtubule in human MDA-MB-231 cells assessed as reduction in microtubule network in interphase cells measured after 24 hrs by DAPI staining based immunofluorescence microscopic analysis; type: cell-based; settings: dose 5-625 nM
# Procedure, shortened: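 MDA-MB-231 cells (10 000/well, 70–80% confluent) treated 24 h at 5, 25, 125 and 625 nM in DMEM. Fixed in 4% paraformaldehyde, permeabilized with 0.2% Triton X-100, blocked in 5% BSA, stained with anti-α-tubulin (DM1A, 1:800, 16 h) and Alexa Fluor 488 secondary, nuclei with DAPI. Imaged at 40×; interphase microtubule network quantified, unpaired two-tailed t test.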
# MDA-MB-231 [5] = assay: Cell cycle arrest in human MDA-MB-231 cells assessed as accumulation at S phase at 125 nM after 24 hrs by RNaseA/propidium iodide staining based FACSCalibur flow cytometry (reference value: 19.96 %); type: functional
# MDA-MB-231 [6] = assay: Inhibition of cell migration in human MDA-MB-231 cells assessed as reduction of cell mobility at 5 nM measured at 24 hrs by well scratch method; type: functional, cell-based
# Procedure, shortened: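 MDA-MB-231 cells (3 × 10^4/well) attached overnight, then exposed to 5 nM in serum-free DMEM for 48 h. Monolayer scratched, debris washed off, complete medium added without drug. Images taken at 10× at 0 h and after 24 h; percentage wound coverage quantified. Two-tailed unpaired t test.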
# MDA-MB-231 [7] = assay: Cytotoxicity against human MDA-MB-231 cells assessed as reduction in cell viability incubated for 96 hrs by XTT assay; type: functional, cell-based; procedure, shortened: as §1
smiles,measurement,setting,value
CC[C@H](C)[C@@H]([C@@H](CC(=O)N1CCC[C@H]1[C@H](OC)[C@@H](C)C(=O)N[C@@H](Cc1ccccc1)C(=O)O)OC)N(C)C(=O)[C@@H](NC(=O)[C@@H](NC)C(C)C)C(C)C (H-[NMeV]V[Dil][Dolaproine]F-OH),Activity,MDA-MB-231 [1],30.88%
same,IC50,BT-474,8.8 nM
same,IC50,SK-BR-3,5.3 nM
same,Activity,MDA-MB-231 [2],32.79%
same,Activity,MDA-MB-231 [3],9.66%
same,Activity,MDA-MB-231 [4],inactive
same,inhibition,Tubulin (Homo sapiens),Dose-Dependent Effect
same,Activity,MDA-MB-231 [5],16.11%
same,inhibition,MDA-MB-231 [6],Active
same,IC50,MDA-MB-231 [7],Not Active
